Results pooled from the literature.
Each line is one published result; the experiments were not run side by side.
PIK3CG: Phosphatidylinositol 4,5-bisphosphate 3-kinase catalytic subunit gamma isoform (PIK3CG, Homo sapiens, UniProt P48736)
DHODH: Dihydroorotate dehydrogenase (quinone), mitochondrial (DHODH, Homo sapiens, UniProt Q02127)
SCTR: Secretin receptor (SCTR, Homo sapiens, UniProt P47872)
PTGS2: Prostaglandin G/H synthase 2 (PTGS2, Homo sapiens, UniProt P35354)

Structure (SMILES) | target | observed | action | method | measurement | value
Cc1nc(Nc2ccc3c(c2)C(C)(C)C(=O)N3C)c2ccccc2n1 | PIK3CG | enzyme activity | inhibitor | ADP detection | IC50 | 389 nM
Cc1nn(C2CC2)c(=O)c2nn(C)c(Cc3ccc(C(F)(F)F)c(C#N)c3)c12 | DHODH | enzyme activity | inhibitor |  | IC50 | 30000 nM
Cc1nc(Nc2ccc3c(c2)C(C)(C)C(=O)N3)c2ccccc2n1 | PIK3CG | enzyme activity | inhibitor | ADP detection | IC50 | 134 nM
CCn1cc(C)c2c(C(O)c3ccc(Cl)c(F)c3)n(C)nc2c1=O (centres unmarked) | DHODH | enzyme activity | inhibitor |  | IC50 | > 100000 nM
CC1=NN(/C(=N\c2cccnc2)Nc2nnc(C)s2)C(c2ccc(C)cc2)S1 (centres unmarked) | SCTR | cAMP | agonist | TR-FRET | EC50 | > 50000 nM
O=C(/C=C/c1ccc(O)c(O)c1)O[C@@H]1C[C@](O)(C(=O)O)C[C@@H](O)[C@H]1O | PTGS2 | enzyme activity | inhibitor | fluorescence | IC50 | 30000 nM
Cc1nc(Nc2ccc3c(c2)CC(=O)N3)c2ccccc2n1 | PIK3CG | enzyme activity | inhibitor | ADP detection | IC50 | 568 nM
CCn1ncc2c([C@](O)(c3ccc(C(F)(F)F)c(Cl)c3)C3CC3)n(C)nc2c1=O | DHODH | enzyme activity | inhibitor |  | IC50 | > 100000 nM
CCCc1ccc(/N=C(/Nc2nnc(C)s2)N2N=C(C)SC2c2ccc(C)cc2)cc1 (centres unmarked) | SCTR | cAMP | agonist | TR-FRET | EC50 | > 50000 nM
Cn1nc2c(=O)n(C3CC3)nc(C3CC3)c2c1Cc1ccc(C(F)(F)F)c(F)c1 | DHODH | enzyme activity | inhibitor |  | IC50 | 2300 nM
CCCc1cc(C(=O)Nc2ccc(C(C)=O)cc2)c(NC(=O)c2ccccc2)s1 | PTGS2 | enzyme activity | inhibitor |  | IC50 | 1230 nM
CC1=NN(/C(=N\c2ccccc2F)Nc2nnc(C)s2)C(c2ccc(C)cc2)S1 (centres unmarked) | SCTR | cAMP | agonist | TR-FRET | EC50 | 19800 nM
COc1cc2ncnc(Nc3ccc4c(c3)/C(=C/c3ccccc3)C(=O)N4)c2cc1OC | PIK3CG | enzyme activity | inhibitor | ADP detection | IC50 | 109 nM
CC1=NN(/C(=N/c2nnc(C)s2)Nc2ccc(C)c(C)c2)C(c2ccc(F)cc2)S1 (centres unmarked) | SCTR | cAMP | agonist | TR-FRET | EC50 | 800 nM
Cc1nc(Nc2ccc3c(c2)/C(=C/c2ccccc2Cl)C(=O)N3)c2ccccc2n1 | PIK3CG | enzyme activity | inhibitor | ADP detection | IC50 | 34.5 nM
CCn1cc(C2CC2)c2c(CN3CCC(C)(F)CC3)n(C)nc2c1=O | DHODH | enzyme activity | inhibitor | absorbance | IC50 | > 100000 nM
CC(=O)N(CC#Cc1cccc(C(N)=O)c1)C[C@H]1C[C@@H](n2ccc3c(Cl)ncnc32)[C@H](O)[C@@H]1O | Serine hydroxymethyltransferase, mitochondrial (SHMT2, Homo sapiens, UniProt P34897) | binding |  | MST | Kd | 2110 nM
